{"data": "Measured values from different studies"}
{"SMILES": "COc1ccc2nccc(N3CCc4c(cc(Cn5ccnc5)cc4-c4cn(C)nc4C(F)(F)F)C3=O)c2c1", "test system": "male CD-1 mouse, plasma", "conditions": "oral, 50 mg/kg", "AUC(0-inf)": "33800 ng·h/mL"}
{"SMILES": "CC(C)(C)c1ccc(O)c(CN(Cc2cc(C(C)(C)C)ccc2O)C2CCC(NC(N)=O)CC2)c1 (stereo not drawn)", "test system": "male C57BL/6 mouse, plasma", "conditions": "intraperitoneal, 25 mg/kg, single dose", "AUC(0-inf)": "16600 ng·h/mL"}
{"SMILES": "c1ccc(-c2nc(N3CCC(c4ccccn4)C3)c3ccccc3n2)nc1 (stereo not drawn)", "test system": "female BALB/c mouse, plasma", "conditions": "oral, 50 mg/kg", "AUC(0-inf)": "10500 ng·h/mL"}
{"SMILES": "Cc1noc(C)c1-c1ccc2nc(-c3cnn(CCO)c3)nc(N3CCOCC3c3ccccc3)c2c1 (stereo not drawn)", "test system": "CD-1 mouse, plasma", "conditions": "intravenous, 2 mg/kg", "AUC(0-inf)": "1760 ng·h/mL"}
{"SMILES": "CCc1cc(OC)c2nccc(N3CCc4c(cc(Cn5ccnc5)cc4-c4cn(C)nc4C(F)(F)F)C3=O)c2c1", "test system": "male CD-1 mouse, plasma", "conditions": "oral, 150 mg/kg", "AUC(0-inf)": "225000 ng·h/mL"}
{"SMILES": "COc1nc(-c2cc(C)c(N[C@@H](C)c3cc(F)cc(F)c3)nn2)ccc1-n1cnc(C)c1", "test system": "male CD-1 mouse, plasma", "conditions": "oral, 5 mg/kg, single dose", "AUC(0-inf)": "13800 ng·h/mL"}
{"SMILES": "COc1cc(OC)c2nccc(N3CCc4c(cc(Cn5ccnc5)cc4-c4cn(C)nc4C(F)(F)F)C3=O)c2c1", "test system": "male CD-1 mouse, plasma", "conditions": "intravenous, 3 mg/kg", "AUC(0-inf)": "805 ng·h/mL"}
{"SMILES": "Cc1cc(NC(=O)c2cccc3cc(-c4cccc5[nH]nc(N)c45)ccc23)ccc1F", "test system": "male CD-1 mouse, plasma", "conditions": "oral, 10 mg/kg", "AUC(0-inf)": "4940 ng·h/mL"}
{"SMILES": "COc1cc2c(Nc3ccc(Cl)c(Cl)c3F)ncnc2cc1OC[C@@H]1C[C@@H]2CN(C)C[C@@H]2C1", "test system": "FVB mouse, brain", "conditions": "oral, 70 mg/kg, single dose", "AUC(0-inf)": "158000 ng·h/mL"}
{"SMILES": "Cc1ccc2cncc(N3CCc4c(cc(Cn5ccnc5)cc4-c4cn(C)nc4C(F)(F)F)C3=O)c2c1", "test system": "male CD-1 mouse, plasma", "conditions": "oral, 10 mg/kg", "AUC(0-inf)": "4460 ng·h/mL"}
{"SMILES": "CN1C(=O)c2ccccc2[S@+]([O-])c2ccc(C(=O)NCCc3cccs3)cc21", "test system": "male C57BL/6 mouse, brain", "conditions": "intraperitoneal, 30 mg/kg, single dose", "AUC(0-inf)": "1430 ng·h/mL"}
{"SMILES": "Cc1cc(Nc2ccc(S(F)(F)(F)(F)F)cc2)n2ccnc2n1", "test system": "male Swiss mouse, plasma", "conditions": "oral, 100 mg/kg, single dose", "AUC(0-inf)": "154 µM·h"}
{"SMILES": "CCc1cc(C(=O)NC)c2nccc(N3CCc4c(cc(Cn5ccnc5)cc4-c4cn(C)nc4C(F)(F)F)C3=O)c2c1", "test system": "male CD-1 mouse, plasma", "conditions": "intravenous, 3 mg/kg", "AUC(0-inf)": "4180 ng·h/mL"}
{"SMILES": "COc1cc(C(=O)N2CCC(N3CCN(C)CC3)CC2)ccc1Nc1ncc2c(n1)N(C)c1ccccc1C(=O)N2C", "test system": "mouse, plasma", "conditions": "intravenous, 1 mg/kg", "AUC(0-inf)": "2970 ng·h/mL"}
{"SMILES": "CNCCN(C)c1cc(C#N)cc(CCc2cc(C)cc(N)n2)c1", "test system": "male BALB/c mouse, plasma", "conditions": "oral, 10 mg/kg", "AUC(0-inf)": "182 ng·h/mL"}
{"SMILES": "COc1nc(-c2cc(C)c(N[C@@H](C)c3c(F)cc(F)cc3F)nn2)ccc1-n1cnc(C)c1", "test system": "male CD-1 mouse, plasma", "conditions": "intravenous, 1 mg/kg, single dose", "AUC(0-inf)": "2500 ng·h/mL"}
{"SMILES": "CNC(=O)c1cc(OC)cc2c(N3CCc4c(cc(Cn5ccnc5)cc4-c4cn(C)nc4C(F)(F)F)C3=O)ccnc12", "test system": "male CD-1 mouse, plasma", "conditions": "intravenous, 3 mg/kg", "AUC(0-inf)": "3300 ng·h/mL"}
{"SMILES": "Cc1ccc(NC(=O)c2ccc(CN3CCN(C)CC3)cc2)cc1Nc1nccc(-c2cncc(-c3oncc3C)c2)n1", "test system": "male C57BL/6 mouse, brain", "conditions": "oral, 100 mg/kg/day", "AUC(0-inf)": "1200 ng·h/mL"}
{"SMILES": "Cc1nc(-c2cnc(NC(C)C)n(C)c2=O)ccc1Oc1ccnc(-c2cnn(C)c2)c1", "test system": "female mouse, plasma", "conditions": "oral, 7.5 mg/kg, single dose", "AUC(0-inf)": "80400 ng·h/mL"}
{"SMILES": "CCNc1nc2c(c(N3CC(=O)Nc4cc(OC)ccc43)n1)CCC2", "test system": "female C57BL/6 mouse, plasma", "conditions": "intravenous, 4 mg/kg, single dose", "AUC(0-inf)": "620 ng·h/mL"}
{"SMILES": "CC[C@H](C)[C@@H]1NC(=O)[C@@](C)(NC(=O)[C@H](CCCNC(=N)N)NC(=O)[C@H](CC(C)C)NC(=O)[C@@H](NC(=O)[C@H](CCC(N)=O)NC(=O)[C@H](CC(C)C)NC(C)=O)[C@@H](C)O)CCCC=CCCC[C@@](C)(C(=O)N[C@@H](CC(C)C)C(=O)N[C@@H](Cc2ccc3ccccc3c2)C(N)=O)NC(=O)[C@H](CCCNC(=N)N)NC(=O)[C@H](CCC(N)=O)NC1=O", "test system": "male BALB/c mouse, plasma", "conditions": "intravenous, 10 mg/kg", "AUC(0-inf)": "233000 ng·h/mL"}
